Measured values reported in article PMC8520753 (CPT: Pharmacometrics & Systems Pharmacology, 2021).
Entries after “also recorded” stand apart in the source; their conditions may differ. Where two headings read alike, the source gives them in different places.

How the values were obtained:
[1] = Refined pediatric population pharmacokinetic; format: in vivo, children (pediatric patients); conditions: for Relative oral bioavailability: set to 100% for 0.12 mg/kg
Method in brief: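 Children from birth to <18 y (VTE and post-Fontan) received oral bodyweight-adjusted rivaroxaban at 0.4 mg–20 mg, as single or multiple o.d./b.i.d./t.i.d. doses of tablet, oral suspension or granules. Plasma concentrations were fitted by PopPK with an 82.48 kg adult reference weight. Age, dose/kg on F1, formulation on ka, renal function and Fontan were screened graphically, then against random-effect estimates.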

[2] = cited from earlier work
[3] = subject with a bodyweight of 70 kg; cited from earlier work
[4] = cited from earlier work; remark: listed apart in the source
[5] = integrated PopPK model in adults; cited from earlier work
CYP3A7 = CYP3A7 (Homo sapiens, UniProt P24462); assay: In vitro analyses of CYP3A7 contribution; format: in vitro ADME; conditions: historic and recently repeated in vitro analyses, unpublished, data on file
[6] = PopPK fixed effect, children, reference BW 82.48 kg

Chain of CYP3A7 (P24462 whole entry): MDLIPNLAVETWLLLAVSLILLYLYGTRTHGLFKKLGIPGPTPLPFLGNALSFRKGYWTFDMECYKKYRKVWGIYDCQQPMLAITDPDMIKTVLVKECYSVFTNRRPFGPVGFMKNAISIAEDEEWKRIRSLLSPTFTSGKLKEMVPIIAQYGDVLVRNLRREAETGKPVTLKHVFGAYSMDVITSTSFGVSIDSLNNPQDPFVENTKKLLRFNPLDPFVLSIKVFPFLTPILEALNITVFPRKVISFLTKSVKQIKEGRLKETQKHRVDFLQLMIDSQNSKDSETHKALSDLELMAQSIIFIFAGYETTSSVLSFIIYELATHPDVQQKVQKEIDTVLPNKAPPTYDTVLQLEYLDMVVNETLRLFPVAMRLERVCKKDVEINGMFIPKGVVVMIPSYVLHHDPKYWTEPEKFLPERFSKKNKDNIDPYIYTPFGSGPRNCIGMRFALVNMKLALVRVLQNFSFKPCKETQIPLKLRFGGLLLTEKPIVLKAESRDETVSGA

ka, tablet, granules for oral suspension and diluted ready-to-use oral suspension [1]: 0.799 h⁻¹
ka, undiluted ready-to-use oral suspension [1]: 0.226 h⁻¹
ka for tablets, granules and diluted suspension ([1]; PopPK fixed effect, children): 0.799 h⁻¹
ka for undiluted suspension ([1]; PopPK fixed effect, children): 0.226 h⁻¹
CL for subject with BW of 82.48 kg [1, 6]: 8.02 L/h
Q for subjects with BW of 82.48 kg [1, 6]: 2.50 L/h
Vc for subject with BW of 82.48 kg [1, 6]: 53.2 L
Vp for subject with BW of 82.48 kg [1, 6]: 59.1 L
Exponent to scale Vc and Vp on BW ([1]; allometric exponent, assumed identical for Vc and Vp): 0.821
Exponent to scale Q on BW ([1]; allometric exponent, children): 0.761
Relative oral bioavailability ([1]; at 0.30 mg/kg): 79.1%
Relative oral bioavailability ([1]; at 0.50 mg/kg): 68.1%
Effect of bodyweight on CL, Q, Vc and Vp ([1]; covariate analysis): significant effect
Effect of age on CL or F1 ([1]; covariate analysis, age 0 to 18 years): No effect
Effect of comedication (weak or moderate CYP3A4 inhibitors, CYP3A4 inducers) on CL or F1 ([1]; exploratory evaluation): no significant effect
clearance ([1]; human, plasma, oral): 134 mL/min
ωCL2 (exponential), interindividual variability ([1]; random effect on CL): 0.0705
ωF12 (exponential), interindividual variability ([1]; random effect on F1): 0.0612
Population variation of CL (interindividual variability) ([1]; sqrt{exp(ω^2)-1}*100): 27.0%
Population variation of F1 (interindividual variability) ([1]; sqrt{exp(ω^2)-1}*100): 25.1%
Contribution of CYP3A7 to the high clearance below 2 years (CYP3A7): could also be excluded
SMILES: O=C(NC[C@H]1CN(c2ccc(N3CCOCC3=O)cc2)C(=O)O1)c1ccc(Cl)s1 [rivaroxaban]
Influence of renal function on PK ([1]; covariate analysis, four approaches, eGFR 43.8 to 456 ml/min/1.73 m^2): None of the four methods to test for an influence of renal function led to a significant improvement; also recorded: None of the four tested methods could improve the model fit
Dose-dependency of relative oral bioavailability ([1]; ~0.1 to 0.5 mg/kg single doses): decrease with increasing dose per bodyweight
Share of elimination by CYP3A, glomerular filtration and tubular secretion ([2]; adult mass balance data): ~ 54%
Excreted unchanged via feces ([2]; adult mass balance): 7%
Share of elimination by CYP2J2 ([2]; adult mass balance): 14%
Share of elimination by CYP-independent hydrolysis ([2]; adult mass balance): 14%
Unaccounted in the mass balance study ([2]; adult mass balance): 11%
Total plasma clearance [3]: 7.26 L/h
Biopharmaceutics Classification System class [4]: class 2
Total plasma clearance [5]: 6.58 L/h
